We go through four compounds from ChEMBL document CHEMBL3526041, “Absorption, metabolism and excretion of [(14)C]mirabegron (YM178), a potent and selective β(3)-adrenoceptor agonist, after oral administration to healthy male volunteers” (Drug Metab Dispos, 2012).

The term Tmax denotes the time at which the peak concentration occurs. The Cmax is the highest concentration seen after dosing. One may read the AUC as the area under the concentration-time curve, a measure of exposure.

Holding throughout (details): in vivo
Data set [1] concerns Plasma. The data set can be described thus: Terminal elimination phase half life as total radioactivity in healthy human plasma at 160 mg, po as single dose. It counts as ADME, organism-based. On the set-up: dosed compound name [14C]Mirabegron. In outline: (§1)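 Four healthy men fasted overnight, then took one oral dose of 160 mg mirabegron containing 1.85 MBq [14C]mirabegron, dissolved in 20 mM sodium citrate pH 4.5. Blood was drawn into lithium heparin tubes from 0 to 168 h. Total radioactivity in whole blood and plasma was counted by liquid scintillation. Unchanged drug in plasma was measured by validated LC-MS/MS (1–500 ng/ml). Parameters were derived noncompartmentally; values are mean ± S.D., n=4.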

Data set [2] in a line: Terminal elimination phase half life as total radioactivity in healthy human urine at 160 mg, po as single dose. It counts as ADME, organism-based. The arrangement: dosed compound name [14C]Mirabegron. Summed up: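 Same single oral 160 mg [14C]mirabegron solution in four fasted healthy men. Urine was collected over 0–6, 6–12 and 12–24 h, then in 24-h intervals to 408 h. Radioactivity was measured by scintillation counting. Unchanged drug was measured by LC-MS/MS (2–1000 ng/ml). Half-life came from log-linear regression of the terminal phase, and renal clearance was also calculated.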

Data set [3] concerns Blood. Briefly: Tmax as total radioactivity in healthy human whole blood at 160 mg, po as single dose. The arrangement: dosed compound name [14C]Mirabegron. It counts as ADME, organism-based. Summed up: as §1
Data set [4] deals with Blood. The data set can be described thus: Cmax as total radioactivity in healthy human whole blood at 160 mg, po as single dose. Type of data set: ADME, organism-based. On the set-up: dose 160 mg, route oral, dosed compound name [14C]Mirabegron. Summed up:
as §1

In data set [5] the test system is Blood. The data set can be described thus: AUC (infinity) as total radioactivity in healthy human whole blood at 160 mg, po as single dose. The arrangement: dose 160 mg, time infinity, route oral, dosed compound name [14C]Mirabegron. It counts as ADME, organism-based. Summed up:
as §1

Data set [6] relates to Blood. Briefly: Terminal elimination phase half life as total radioactivity in healthy human whole blood at 160 mg, po as single dose. Type of data set: ADME, organism-based. On the set-up: dosed compound name [14C]Mirabegron. Summed up: as §1
Data set [7] can be described thus: Drug recovery in healthy human urine at 160 mg, po as single dose measured up to 408 hrs. Type of data set: ADME, organism-based. On the set-up: dosed compound name [14C]Mirabegron. In outline:
(§2)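 One oral dose of 160 mg [14C]mirabegron (1.85 MBq) given as a solution to four healthy men. Urine and feces were collected to 408 h; feces were homogenized and combusted. Expired air was trapped in hyamine hydroxide at set times to 96 h. All samples were counted by liquid scintillation. Cumulative excretion is given as % of administered radioactivity, mean ± S.D., n=4.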

Data set [8] is described as follows: Drug recovery in healthy human feces at 160 mg, po as single dose measured up to 408 hrs. The arrangement: dosed compound name [14C]Mirabegron. It counts as ADME, organism-based. Summed up: as §2
Data set [9] can be described thus: Drug recovery in healthy human expired air at 160 mg, po as single dose measured up to 96 hrs. It counts as ADME, organism-based. The arrangement: dosed compound name [14C]Mirabegron. In outline:
as §2

Data set [10] relates to Homo sapiens. Briefly: Total drug recovery in healthy human at 160 mg, po as single dose measured up to 408 hrs. It counts as ADME, organism-based. On the set-up: dosed compound name [14C]Mirabegron. In outline:
as §2

A short description of data set [11]: Drug recovery in healthy human urine at 160 mg, po as single dose measured up to 96 hrs. It counts as ADME, organism-based. The arrangement: dosed compound name [14C]Mirabegron. Summed up:
as §2

For data set [12], the system named is Homo sapiens. The data set can be described thus: Toxicity in healthy human assessed as changes in clinical lab values at 160 mg, po as single dose. Type of data set: organism-based. The arrangement: dosed compound name [14C]Mirabegron. Summed up:
(§3)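 Safety in the four dosed men was followed throughout admission: 12-lead ECGs, vital signs, hematology, biochemistry, urinalysis, and physical examinations after a single oral 160 mg [14C]mirabegron solution.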

Data set [13] deals with Homo sapiens. The data set can be described thus: Toxicity in healthy human assessed as vital signs at 160 mg, po as single dose. Type of data set: organism-based. On the set-up: dosed compound name [14C]Mirabegron. In outline:
as §3

The test system of data set [14] is Homo sapiens. Briefly: Toxicity in healthy human assessed as ECG parameter at 160 mg, po as single dose. Type of data set: organism-based. On the set-up: dosed compound name [14C]Mirabegron. Summed up:
as §3

Data set [15] relates to Homo sapiens. The data set can be described thus: Toxicity in healthy human assessed as changes in physical signs at 160 mg, po as single dose. Type of data set: organism-based. On the set-up: dosed compound name [14C]Mirabegron. In outline: as §3
Data set [16] relates to Plasma. The data set can be described thus: Tmax as total radioactivity in healthy human plasma at 160 mg, po as single dose. It counts as ADME, organism-based. The arrangement: dosed compound name [14C]Mirabegron. Summed up:
as §1

Data set [17] deals with Plasma. The data set can be described thus: Cmax as total radioactivity in healthy human plasma at 160 mg, po as single dose. It counts as ADME, organism-based. The arrangement: dose 160 mg, route oral, dosed compound name [14C]Mirabegron. In outline:
as §1

The test system of data set [18] is Plasma. The data set can be described thus: AUC (infinity) as total radioactivity in healthy human plasma at 160 mg, po as single dose. It counts as ADME, organism-based. On the set-up: dose 160 mg, route oral, time infinity, dosed compound name [14C]Mirabegron. In outline: as §1
Data set [19] is described as follows: Drug recovery in healthy human feces at 160 mg, po as single dose measured up to 96 hrs. Type of data set: ADME, organism-based. On the set-up: dosed compound name [14C]Mirabegron. In outline: as §2
Data set [20] in a line: Drug recovery in healthy human plasma at 160 mg, po as single dose measured at 12 hrs.
The nature of data set [21]: Drug recovery in healthy human urine treated with [14C]mirabegron at 160 mg, po as single dose measured up to 48 hrs. Type of data set: ADME, organism-based. On the set-up: dosed compound name [14C]Mirabegron. In outline: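 Urine was collected at 0–6, 6–12, 12–24 and 24–48 h after a single oral 160 mg [14C]mirabegron dose in four men, with dichlorvos added. Samples underwent solid-phase extraction and radio-HPLC (C18, 40°C), with eluate fractions counted by scintillation. Each peak, as a percentage of eluted radioactivity, was converted to % of dose without recovery correction; mean ± S.D.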

Data set [22] deals with Plasma. Briefly: Drug recovery in healthy human plasma treated with [14C]mirabegron at 160 mg, po as single dose measured at 2 hrs. Type of data set: ADME, organism-based. On the set-up: dosed compound name [14C]Mirabegron. Summed up: (§4)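 Plasma taken at 2, 4, 8 and 12 h from the four subjects was pooled at each time point, with dichlorvos added. Pools underwent solid-phase extraction, then HPLC with fractions counted by low-level liquid scintillation. Each peak is expressed as % of the radioactivity injected onto HPLC.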

Data set [23] concerns Plasma. Briefly: Drug recovery in healthy human plasma treated with [14C]mirabegron at 160 mg, po as single dose measured at 4 hrs. Type of data set: ADME, organism-based. On the set-up: dosed compound name [14C]Mirabegron. In outline:
as §4

For data set [24], the system named is Plasma. Briefly: Drug recovery in healthy human plasma treated with [14C]mirabegron at 160 mg, po as single dose measured at 8 hrs. It counts as ADME, organism-based. The arrangement: dosed compound name [14C]Mirabegron. Summed up:
as §4

The subject of data set [25] is Plasma. The data set can be described thus: Drug recovery in healthy human plasma treated with [14C]mirabegron at 160 mg, po as single dose measured at 12 hrs. Type of data set: ADME, organism-based. The arrangement: dosed compound name [14C]Mirabegron. Summed up: as §4

For the compound `Nc1nc(CC(=O)N[14c]2[14cH][14cH][14c](CCNC[C@H](O)c3ccccc3)[14cH][14cH]2)cs1`, the “beta t1/2” value with Plasma [1] stood at 28.2 h; in data set [2], 84.5 h; in the data set with Blood [6] it was 30.5 h. Further, the results for the Tmax in the data set on Blood [3] and in the data set on Plasma [16] were 2.13 h and 2.25 h, respectively. Further, the Cmax with Blood [4] was found to be 777 ng/mL; with Plasma [17], 879 ng/mL. The AUC in the data set with Blood [5] was found to be 13896 ng·h/mL; in the data set with Plasma [18], 10443 ng·h/mL. The Radiolabel recovery in data set [7] is 55%; in [8], 34.2%; in [9], “Below limit of detection”; in the data set on Homo sapiens [10] it was 89.2%; in data set [11] it was 48.7%; in [19], 29.3%. Also, the Radiolabel recovery entry in data set [20] was “metabolite_not_detected”. Further, the Activity result in the data set on Homo sapiens [12], with Homo sapiens [13], in the data set on Homo sapiens [14] and with Homo sapiens [15] was “Non-toxic” each time.

As for `Nc1ccc(CCNCC(O)c2ccccc2)cc1O[C@@H]1O[C@H](C(=O)O)[C@@H](O)[C@H](O)[C@H]1O` (stereo not given in full), the Compound recovery was 2% in data set [21]; “Below limit of detection” in the data set with Plasma [22]; “Below limit of detection” in the data set with Plasma [23]; “Below limit of detection” with Plasma [24]; “Below limit of detection” with Plasma [25].

In the case of `CC(=O)Nc1ccc(CC(=O)O)cc1` [ACTARIT], the Compound recovery is recorded as 0.6% in data set [21]; “Below limit of detection” in the data set on Plasma [22]; “Below limit of detection” in the data set with Plasma [23]; “Below limit of detection” in the data set with Plasma [24]; “Below limit of detection” with Plasma [25].

Regarding `Cl.Nc1ccc(CCNC[C@H](O)c2ccccc2)cc1`, the Compound recovery stood at 1.7% in data set [21]; 3.3% in the data set with Plasma [22]; 4.3% in the data set with Plasma [23]; 6.2% with Plasma [24]; 7.6% with Plasma [25].
